ChEMBL document CHEMBL4152287, “Synthesis and characterization of novel classes of PDE10A inhibitors - 1H-1,3-benzodiazoles and imidazo[1,2-a]pyrimidines” (Eur J Med Chem, 2018)

Legend:
[1] = molecular target: T1, cAMP and cAMP-inhibited cGMP 3',5'-cyclic phosphodiesterase 10A (Homo sapiens, UniProt Q9Y233); assay: Inhibition of Ca2+/calmodulin-induced recombinant human full length N-terminal GST-tagged PDE10A1 expressed in baculovirus infected Sf9 cells using cAMP as substrate pretreated for 10 mins followed by substrate addition and measured after 40 mins by kinase-Glo luminescence assay; conditions: read-out: IC50
T1 sequence (Q9Y233 whole entry): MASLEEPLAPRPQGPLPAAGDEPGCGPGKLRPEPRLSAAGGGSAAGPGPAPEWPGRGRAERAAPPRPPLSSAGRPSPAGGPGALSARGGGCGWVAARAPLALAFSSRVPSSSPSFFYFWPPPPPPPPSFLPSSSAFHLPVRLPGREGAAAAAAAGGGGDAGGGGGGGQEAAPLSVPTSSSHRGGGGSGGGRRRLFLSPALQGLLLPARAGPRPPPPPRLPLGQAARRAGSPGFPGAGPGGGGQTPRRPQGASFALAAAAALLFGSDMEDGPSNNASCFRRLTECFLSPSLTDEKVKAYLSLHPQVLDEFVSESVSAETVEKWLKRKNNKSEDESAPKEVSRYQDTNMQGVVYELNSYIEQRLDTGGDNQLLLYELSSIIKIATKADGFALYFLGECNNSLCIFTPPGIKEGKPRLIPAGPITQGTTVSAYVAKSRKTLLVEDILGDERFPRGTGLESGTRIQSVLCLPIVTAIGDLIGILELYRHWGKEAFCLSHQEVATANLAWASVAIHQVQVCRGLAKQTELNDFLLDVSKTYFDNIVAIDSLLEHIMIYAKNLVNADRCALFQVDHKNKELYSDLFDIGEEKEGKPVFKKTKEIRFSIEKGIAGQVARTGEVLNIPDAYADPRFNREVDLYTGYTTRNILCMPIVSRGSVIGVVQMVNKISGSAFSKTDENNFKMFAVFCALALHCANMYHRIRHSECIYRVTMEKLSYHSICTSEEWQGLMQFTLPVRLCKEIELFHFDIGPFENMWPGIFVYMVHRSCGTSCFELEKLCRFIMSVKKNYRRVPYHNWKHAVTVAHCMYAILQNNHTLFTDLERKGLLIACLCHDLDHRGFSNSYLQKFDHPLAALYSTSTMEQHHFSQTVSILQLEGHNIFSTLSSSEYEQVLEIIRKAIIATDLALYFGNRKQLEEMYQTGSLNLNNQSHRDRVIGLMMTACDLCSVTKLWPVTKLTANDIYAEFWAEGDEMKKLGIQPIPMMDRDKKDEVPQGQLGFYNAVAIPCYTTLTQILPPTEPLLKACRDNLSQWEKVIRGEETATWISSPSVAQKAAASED

[2] = Intrinsic clearance in rat liver microsomes in presence of NADP/G6P/G6P dehydrogenase/MgCl2 by LC/MS analysis; type: ADME, microsome; conditions: read-out: CLH
In short: (§1)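 Phase-1 liver microsomal stability assay for the named species, with intrinsic clearance reported in µl x min^-1 x mg^-1.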

[3] = Intrinsic clearance in human liver microsomes in presence of NADP/G6P/G6P dehydrogenase/MgCl2 by LC/MS analysis; type: ADME, microsome; conditions: read-out: CLH; in short: as §1
[4] = Intrinsic clearance in mouse liver microsomes in presence of NADP/G6P/G6P dehydrogenase/MgCl2/metabolic phase 2 co-factor by LC/MS analysis; type: ADME, microsome; conditions: read-out: CLH
In short: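 Mouse liver microsomes incubated with both phase 1 and phase 2 co-factors, with intrinsic clearance expressed in µl x min^-1 x mg^-1.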

[5] = Intrinsic clearance in dog liver microsomes in presence of NADP/G6P/G6P dehydrogenase/MgCl2 by LC/MS analysis; type: ADME, Canis lupus familiaris, microsome; conditions: read-out: CLH; in short: as §1
[6] = molecular target: T2, High affinity cGMP-specific 3',5'-cyclic phosphodiesterase 9A (Homo sapiens, UniProt O76083); assay: Inhibition of Ca2+/calmodulin-induced recombinant human full length N-terminal GST-tagged PDE9A2 expressed in baculovirus infected Sf9 cells using cGMP as substrate pretreated for 10 mins followed by substrate addition and measured after 60 mins by kinase-Glo luminescence assay
T2 sequence (O76083 whole entry, canonical isoform): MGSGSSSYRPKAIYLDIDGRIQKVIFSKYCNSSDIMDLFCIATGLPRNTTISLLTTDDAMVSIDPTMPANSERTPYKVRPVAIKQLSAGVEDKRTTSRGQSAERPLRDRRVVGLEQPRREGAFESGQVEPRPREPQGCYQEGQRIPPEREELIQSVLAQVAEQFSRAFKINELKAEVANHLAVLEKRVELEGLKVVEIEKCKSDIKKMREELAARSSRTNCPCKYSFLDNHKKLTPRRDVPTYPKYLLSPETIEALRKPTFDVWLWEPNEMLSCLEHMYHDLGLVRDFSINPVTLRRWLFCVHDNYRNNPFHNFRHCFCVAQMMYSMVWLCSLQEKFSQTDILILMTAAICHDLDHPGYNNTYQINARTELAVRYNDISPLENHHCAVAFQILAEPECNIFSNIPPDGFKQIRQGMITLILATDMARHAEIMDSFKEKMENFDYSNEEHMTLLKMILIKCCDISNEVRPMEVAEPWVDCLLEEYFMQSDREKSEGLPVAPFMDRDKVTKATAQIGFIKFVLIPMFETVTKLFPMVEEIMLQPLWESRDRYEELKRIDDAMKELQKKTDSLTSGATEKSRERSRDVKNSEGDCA
In short: (§2)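 Selectivity screen run as a PDE-Glo enzymatic-activity luminescence assay, with IC50 values determined against each counter-screen PDE isoform.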

[7] = molecular target: T3, Dual specificity calcium/calmodulin-dependent 3',5'-cyclic nucleotide phosphodiesterase 1C (Homo sapiens, UniProt Q14123); assay: Inhibition of Ca2+/calmodulin-induced full-length recombinant human N-terminal GST-tagged PDE1C expressed in baculovirus infected Sf9 insect cells using cAMP as substrate pretreated for 10 mins followed by substrate addition and measured after 30 mins by kinase-Glo luminescence assay; in short: as §2
T3 sequence (Q14123 whole entry, the tested form may be a part): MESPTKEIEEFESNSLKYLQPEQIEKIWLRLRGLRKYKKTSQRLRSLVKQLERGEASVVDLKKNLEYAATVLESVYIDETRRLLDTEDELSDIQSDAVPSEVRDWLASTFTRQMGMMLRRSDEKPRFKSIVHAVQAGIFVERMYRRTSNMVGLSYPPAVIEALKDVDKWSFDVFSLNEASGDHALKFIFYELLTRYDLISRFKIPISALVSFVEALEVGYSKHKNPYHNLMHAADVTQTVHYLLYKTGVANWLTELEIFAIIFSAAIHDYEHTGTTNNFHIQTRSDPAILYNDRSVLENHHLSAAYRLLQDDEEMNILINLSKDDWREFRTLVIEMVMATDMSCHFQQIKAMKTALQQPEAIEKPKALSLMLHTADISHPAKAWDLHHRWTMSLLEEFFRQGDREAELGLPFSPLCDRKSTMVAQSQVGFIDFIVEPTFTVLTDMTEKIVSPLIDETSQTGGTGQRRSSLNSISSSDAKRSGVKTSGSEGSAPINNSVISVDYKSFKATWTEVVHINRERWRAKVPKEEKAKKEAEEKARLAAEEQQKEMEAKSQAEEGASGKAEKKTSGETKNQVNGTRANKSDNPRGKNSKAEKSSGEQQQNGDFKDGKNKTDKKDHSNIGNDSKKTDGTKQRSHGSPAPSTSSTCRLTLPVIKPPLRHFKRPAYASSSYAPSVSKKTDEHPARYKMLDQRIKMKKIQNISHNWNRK

[8] = molecular target: T3, Dual specificity calcium/calmodulin-dependent 3',5'-cyclic nucleotide phosphodiesterase 1C; assay: Inhibition of recombinant human N-terminal GST-tagged PDE1C (2 to 634 residues) expressed in baculovirus infected Sf9 cells at 100 nM using iFl-cAMP/iFl-cGMP as substrate by mobility shift assay relative to control
[9] = molecular target: T4, cGMP-dependent 3',5'-cyclic phosphodiesterase (Rattus norvegicus) (UniProt Q01062); assay: Inhibition of rat PDE2A expressed in baculovirus infected Sf9 cells at 100 nM using iFl-cAMP/iFl-cGMP as substrate by mobility shift assay relative to control
T4 sequence (whole entry): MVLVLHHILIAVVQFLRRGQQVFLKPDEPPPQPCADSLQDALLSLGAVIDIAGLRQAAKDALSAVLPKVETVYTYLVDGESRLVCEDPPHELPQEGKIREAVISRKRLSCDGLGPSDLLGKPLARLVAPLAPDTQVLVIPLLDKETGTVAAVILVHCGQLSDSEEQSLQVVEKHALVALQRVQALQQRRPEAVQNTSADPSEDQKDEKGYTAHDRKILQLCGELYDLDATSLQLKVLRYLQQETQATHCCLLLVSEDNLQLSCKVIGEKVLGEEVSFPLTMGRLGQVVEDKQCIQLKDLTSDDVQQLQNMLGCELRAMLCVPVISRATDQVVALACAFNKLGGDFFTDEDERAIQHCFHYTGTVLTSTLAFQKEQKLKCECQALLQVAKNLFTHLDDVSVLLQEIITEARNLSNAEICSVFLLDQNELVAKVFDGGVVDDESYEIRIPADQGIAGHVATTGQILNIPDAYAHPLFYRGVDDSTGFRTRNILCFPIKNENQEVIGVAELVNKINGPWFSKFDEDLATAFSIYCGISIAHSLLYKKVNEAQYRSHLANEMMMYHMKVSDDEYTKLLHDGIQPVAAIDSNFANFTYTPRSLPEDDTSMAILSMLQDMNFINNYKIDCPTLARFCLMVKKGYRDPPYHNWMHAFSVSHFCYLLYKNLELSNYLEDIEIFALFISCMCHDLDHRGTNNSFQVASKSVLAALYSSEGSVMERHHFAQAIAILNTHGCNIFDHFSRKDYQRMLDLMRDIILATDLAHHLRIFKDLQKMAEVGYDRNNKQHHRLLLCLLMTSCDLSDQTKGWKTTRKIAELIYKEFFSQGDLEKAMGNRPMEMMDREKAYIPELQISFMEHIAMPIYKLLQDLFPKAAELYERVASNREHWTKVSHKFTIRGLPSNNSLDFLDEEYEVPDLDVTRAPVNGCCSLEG

[10] = molecular target: cGMP-inhibited 3',5'-cyclic phosphodiesterase 3B (Homo sapiens) (UniProt Q13370); assay: Inhibition of recombinant human N-terminal GST-tagged PDE3B (592 to end residues) expressed in baculovirus infected Sf9 cells at 100 nM using iFl-cAMP/iFl-cGMP as substrate by mobility shift assay relative to control
cGMP-inhibited 3',5'-cyclic phosphodiesterase 3B (Homo sapiens), sequence (Q13370 whole entry, looked up): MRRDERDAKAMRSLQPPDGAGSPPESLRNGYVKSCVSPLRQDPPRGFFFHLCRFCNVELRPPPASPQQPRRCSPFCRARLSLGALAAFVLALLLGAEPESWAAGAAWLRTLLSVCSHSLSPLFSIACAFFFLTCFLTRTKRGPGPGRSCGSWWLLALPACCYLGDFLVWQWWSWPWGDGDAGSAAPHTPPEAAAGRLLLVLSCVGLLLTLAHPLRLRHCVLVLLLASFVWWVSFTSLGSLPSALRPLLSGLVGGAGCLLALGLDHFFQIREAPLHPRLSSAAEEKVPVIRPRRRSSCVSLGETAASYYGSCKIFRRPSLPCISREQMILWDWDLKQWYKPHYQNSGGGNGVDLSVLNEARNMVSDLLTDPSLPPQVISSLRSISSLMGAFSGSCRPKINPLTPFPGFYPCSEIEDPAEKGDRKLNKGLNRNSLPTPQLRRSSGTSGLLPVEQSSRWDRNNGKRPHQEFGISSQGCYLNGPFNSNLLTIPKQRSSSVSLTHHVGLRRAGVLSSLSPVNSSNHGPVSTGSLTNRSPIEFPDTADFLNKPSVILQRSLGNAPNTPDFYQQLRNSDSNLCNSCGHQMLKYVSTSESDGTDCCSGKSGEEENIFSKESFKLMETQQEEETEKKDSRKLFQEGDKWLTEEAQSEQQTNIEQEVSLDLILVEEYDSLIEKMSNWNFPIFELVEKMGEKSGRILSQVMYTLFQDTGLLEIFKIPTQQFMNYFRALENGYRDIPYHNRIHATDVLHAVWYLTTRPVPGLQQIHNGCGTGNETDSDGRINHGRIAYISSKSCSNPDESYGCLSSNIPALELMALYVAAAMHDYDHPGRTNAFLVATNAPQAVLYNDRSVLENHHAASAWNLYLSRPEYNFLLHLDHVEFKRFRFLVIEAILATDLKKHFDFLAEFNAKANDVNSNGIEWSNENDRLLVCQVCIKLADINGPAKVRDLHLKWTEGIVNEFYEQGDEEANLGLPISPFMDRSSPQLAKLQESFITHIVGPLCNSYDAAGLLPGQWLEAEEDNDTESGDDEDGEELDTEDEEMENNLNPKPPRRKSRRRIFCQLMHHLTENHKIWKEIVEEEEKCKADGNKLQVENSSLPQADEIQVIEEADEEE

[11] = molecular target: 3',5'-cyclic-AMP phosphodiesterase 4B (Homo sapiens) (UniProt Q07343); assay: Inhibition of recombinant full length human N-terminal GST-tagged PDE4B1 expressed in baculovirus infected Sf9 cells at 100 nM using iFl-cAMP/iFl-cGMP as substrate by mobility shift assay relative to control
[12] = molecular target: cGMP-specific 3',5'-cyclic phosphodiesterase (Homo sapiens) (UniProt O76074); assay: Inhibition of PDE5A1 (unknown origin) at 100 nM using iFl-cAMP/iFl-cGMP as substrate by mobility shift assay relative to control
[13] = molecular target: Cone cGMP-specific 3',5'-cyclic phosphodiesterase subunit alpha' (Homo sapiens) (UniProt P51160); assay: Inhibition of PDE6C (unknown origin) at 100 nM using iFl-cAMP/iFl-cGMP as substrate by mobility shift assay relative to control
Cone cGMP-specific 3',5'-cyclic phosphodiesterase subunit alpha' (Homo sapiens), sequence (P51160 whole entry): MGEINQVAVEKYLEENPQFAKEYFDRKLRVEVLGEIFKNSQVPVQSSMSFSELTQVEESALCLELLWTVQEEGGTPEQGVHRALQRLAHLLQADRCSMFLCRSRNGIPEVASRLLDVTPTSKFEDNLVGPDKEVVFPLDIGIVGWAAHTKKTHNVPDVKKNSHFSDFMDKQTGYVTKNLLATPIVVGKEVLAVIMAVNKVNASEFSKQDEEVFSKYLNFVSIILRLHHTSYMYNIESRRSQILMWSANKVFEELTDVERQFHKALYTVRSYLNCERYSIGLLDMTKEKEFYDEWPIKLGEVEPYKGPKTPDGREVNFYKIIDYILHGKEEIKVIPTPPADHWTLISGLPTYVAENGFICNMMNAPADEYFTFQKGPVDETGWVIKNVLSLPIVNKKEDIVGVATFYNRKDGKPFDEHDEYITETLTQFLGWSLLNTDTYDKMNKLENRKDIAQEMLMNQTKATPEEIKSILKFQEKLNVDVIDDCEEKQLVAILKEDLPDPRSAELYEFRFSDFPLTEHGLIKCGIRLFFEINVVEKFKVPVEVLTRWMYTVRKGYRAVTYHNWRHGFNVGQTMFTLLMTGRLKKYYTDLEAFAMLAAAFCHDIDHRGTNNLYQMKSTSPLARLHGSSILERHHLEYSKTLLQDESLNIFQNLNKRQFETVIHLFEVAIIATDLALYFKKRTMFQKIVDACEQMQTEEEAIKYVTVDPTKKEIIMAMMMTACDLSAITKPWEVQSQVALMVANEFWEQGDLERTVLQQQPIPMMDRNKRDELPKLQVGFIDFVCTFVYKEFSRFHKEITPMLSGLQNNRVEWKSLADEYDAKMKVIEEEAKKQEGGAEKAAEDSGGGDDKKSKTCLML

[14] = molecular target: High affinity 3',5'-cyclic-AMP phosphodiesterase 7A (Homo sapiens) (UniProt Q13946); assay: Inhibition of PDE7A (unknown origin) at 100 nM using iFl-cAMP/iFl-cGMP as substrate by mobility shift assay relative to control
High affinity 3',5'-cyclic-AMP phosphodiesterase 7A (Homo sapiens), sequence (Q13946 whole entry): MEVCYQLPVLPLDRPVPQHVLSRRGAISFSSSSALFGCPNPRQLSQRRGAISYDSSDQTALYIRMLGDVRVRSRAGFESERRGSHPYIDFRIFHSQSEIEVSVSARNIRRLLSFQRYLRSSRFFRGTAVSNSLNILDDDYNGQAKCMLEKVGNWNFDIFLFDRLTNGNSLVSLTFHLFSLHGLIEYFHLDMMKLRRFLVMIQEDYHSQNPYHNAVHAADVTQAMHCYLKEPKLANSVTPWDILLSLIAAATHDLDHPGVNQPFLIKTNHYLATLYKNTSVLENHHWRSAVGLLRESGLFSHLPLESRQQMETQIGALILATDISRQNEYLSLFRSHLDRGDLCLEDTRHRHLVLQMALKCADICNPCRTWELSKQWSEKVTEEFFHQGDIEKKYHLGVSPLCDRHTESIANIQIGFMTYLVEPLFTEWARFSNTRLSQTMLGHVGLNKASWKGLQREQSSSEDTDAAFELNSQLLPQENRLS

[15] = molecular target: High affinity cAMP-specific and IBMX-insensitive 3',5'-cyclic phosphodiesterase 8A (Homo sapiens) (UniProt O60658); assay: Inhibition of recombinant full length human N-terminal GST-tagged PDE8A1 expressed in baculovirus infected Sf9 cells at 100 nM using iFl-cAMP/iFl-cGMP as substrate by mobility shift assay relative to control
[16] = molecular target: T2, High affinity cGMP-specific 3',5'-cyclic phosphodiesterase 9A; assay: Inhibition of recombinant full length human N-terminal GST-tagged PDE9A2 expressed in baculovirus infected Sf9 cells at 100 nM using iFl-cAMP/iFl-cGMP as substrate by mobility shift assay relative to control
[17] = molecular target: T1, cAMP and cAMP-inhibited cGMP 3',5'-cyclic phosphodiesterase 10A; assay: Inhibition of recombinant human N-terminal GST-tagged PDE10A1 ( 2 to 789 residues) expressed in baculovirus infected Sf9 cells at 100 nM using iFl-cAMP/iFl-cGMP as substrate by mobility shift assay relative to control
[18] = molecular target: Dual 3',5'-cyclic-AMP and -GMP phosphodiesterase 11A (Mus musculus) (UniProt P0C1Q2); assay: Inhibition of recombinant mouse N-terminal GST-tagged PDE11A (2 to 933 residues) expressed in baculovirus infected Sf9 cells at 100 nM using iFl-cAMP/iFl-cGMP as substrate by mobility shift assay relative to control
[19] = molecular target: T1, cAMP and cAMP-inhibited cGMP 3',5'-cyclic phosphodiesterase 10A; assay: Inhibition of PDE10 (unknown origin)
[20] = Intrinsic clearance in rat liver microsomes; type: ADME, microsome

SMILES	IC50 [1]	microsomal CLint [2]	microsomal CLint [3]	microsomal CLint [4]	microsomal CLint [5]	IC50 [6]	IC50 [7]	inhibition [8]	inhibition [9]	inhibition [10]	inhibition [11]	inhibition [12]	inhibition [13]	inhibition [14]	inhibition [15]	inhibition [16]	inhibition [17]	inhibition [18]	IC50 [19]	CLH [20]
Cc1ncc(C)n2nc(-c3ccn4cc(-c5ccccc5)nc4n3)nc12	35 nM	5.6 µL/min/mg	1.8 µL/min/mg	0.6 µL/min/mg	7.4 µL/min/mg	> 10000 nM	> 10000 nM	5%	9%	7%	4%	6%	18%	26%	-1%	-3%	98%	9%		
Cc1ncc(C)n2nc(-c3ccc4nc(-c5ccccc5)[nH]c4c3)nc12								16%	8%	-3%	3%	6%	-3%	8%	-4%	-7%	99%	8%		
Cc1ncc(C)n2nc(-c3ccn4cc(-c5ccccc5)nc4c3)nc12		68.9 µL/min/mg	11.6 µL/min/mg	28.9 µL/min/mg	16.3 µL/min/mg														37 nM	68.8 µL/min/mg
